One assay concerns iNKT. The experiment in a line: Immunomodulatory activity in mouse iNKT DN3A4-1.2 cells assessed as stimulation of IL2 production after 24 hrs by ELISA. Background: ELISA stands for enzyme-linked immunosorbent assay.
The subject of assay [1] is Mus musculus. Nature of the assay: Immunomodulatory activity in ip dosed C57BL/6 mouse assessed as stimulation of IL4 production after 2 hrs. It is filed as functional, organism-based. The procedure, abridged: (§1)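 C57BL/6 mice received the glycolipids by intraperitoneal injection. Cytokines were measured in serum: IL-4 at 2 h and IFN-γ at 24 h after injection.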
Assay [2] concerns Mus musculus. Nature of the assay: Immunomodulatory activity in ip dosed C57BL/6 mouse assessed as stimulation of IL4 production after 2 hrs.
The subject of assay [3] is Mus musculus. Nature of the assay: Immunomodulatory activity in ip dosed C57BL/6 mouse assessed as stimulation of IFNgamma production after 24 hrs. It is filed as functional, organism-based. The essentials:
as §1

The test system of assay [4] is Mus musculus. Nature of the assay: Immunomodulatory activity in ip dosed C57BL/6 mouse assessed as stimulation of IFNgamma production after 24 hrs.

The source made the active and inactive calls. The rule behind the calls is not given here.

On to `CCCCCCCCCCCCCCCCCCCCCCCCCC(=O)N[C@@H](CO[C@H]1O[C@H](Cn2nnc3ccccc32)[C@H](O)[C@H](O)[C@H]1O)[C@H](O)[C@H](O)CCCCCCCCCCCCCC`, for which the outcome in the assay with iNKT was Active.
In the case of `CCCCCCCCCCCCCCCCCCCCCCCCCC(=O)N[C@@H](CO[C@H]1O[C@H](Cn2cc(-c3ccccc3)nn2)[C@H](O)[C@H](O)[C@H]1O)[C@H](O)[C@H](O)CCCCCCCCCCCCCC`, the outcome with iNKT was Active.
In the case of `CCCCCCCCCCCCCCCCCCCCCCCCCC(=O)N[C@@H](CO[C@H]1O[C@H](Cn2cc(CCCCCCCCCCCC)nn2)[C@H](O)[C@H](O)[C@H]1O)[C@H](O)[C@H](O)CCCCCCCCCCCCCC`, the result in the assay on Mus musculus [1], with Mus musculus [2], in the assay with Mus musculus [3] and in the assay with Mus musculus [4] was Active.
Take `CCCCCCCCCCCCCCCCCCCCCCCCCC(=O)N[C@@H](CO[C@H]1O[C@H](Cn2cc(CCCCCCCC)nn2)[C@H](O)[C@H](O)[C@H]1O)[C@H](O)[C@H](O)CCCCCCCCCCCCCC`: the result in the assay with iNKT, in the assay with Mus musculus [1], with Mus musculus [2], in the assay with Mus musculus [3] and with Mus musculus [4] was Active.
As for `CCCCCCCCCCCCCCCCCCCCCCCCCC(=O)N[C@@H](CO[C@H]1O[C@H](CN=[N+]=[N-])[C@H](O)[C@H](O)[C@H]1O)[C@H](O)[C@H](O)CCCCCCCCCCCCCC`, the outcome in the assay with iNKT, in the assay with Mus musculus [3] and in the assay on Mus musculus [4] was Active.
Consider `CCCCCCCCCCCCCCCCCCCCCCCCCC(=O)N[C@@H](CO[C@H]1O[C@H](Cn2cc(COCCOCCOCCOCCOCCOCCOCCOCCOC)nn2)[C@H](O)[C@H](O)[C@H]1O)[C@H](O)[C@H](O)CCCCCCCCCCCCCC`, for which the outcome in the assay with iNKT, in the assay with Mus musculus [1], in the assay with Mus musculus [2], with Mus musculus [3] and in the assay with Mus musculus [4] was Active.
For the compound `CCCCCCCCCCCCCCCCCCCCCCCCCC(=O)N[C@@H](CO[C@H]1O[C@H](Cn2nncc2-c2ccccc2)[C@H](O)[C@H](O)[C@H]1O)[C@H](O)[C@H](O)CCCCCCCCCCCCCC`, the outcome with iNKT, in the assay with Mus musculus [1] and in the assay with Mus musculus [2] was Active.
In the case of `CCCCCCCCCCCCCCCCCCCCCCCCCC(=O)N[C@@H](CO[C@H]1O[C@H](Cn2nnc(-c3ccccc3)c2-c2ccccc2)[C@H](O)[C@H](O)[C@H]1O)[C@H](O)[C@H](O)CCCCCCCCCCCCCC`, the outcome in the assay on iNKT was Active.

Source of the values: ChEMBL document CHEMBL2057201, “New CD1d agonists: synthesis and biological activity of 6″-triazole-substituted α-galactosyl ceramides” (Bioorg Med Chem Lett, 2012).
